Experimental data from ChEMBL document CHEMBL1134652, “N-Methyl scan of somatostatin octapeptide agonists produces interesting effects on receptor subtype specificity” (J Med Chem, 2001).
Where a SMILES comes first, the peptide text is derived from it. Bridges are numbered along the chain shown (N, C = ends). [ ]: non-standard residue; d: D form. NMeY = CN[C@@H](Cc1ccc(O)cc1)C(=O)O; NMeT = CN[C@H](C(=O)O)[C@@H](C)O; NMeK = CN[C@@H](CCCCN)C(=O)O; NMeC = CN[C@@H](CS)C(=O)O

Columns and labels:
[1] = species on record: Rattus norvegicus; assay: in vitro Agonist activity (inhibition of growth hormone release) on cultured rat pituitary cells; format: functional, cell-based; conditions: Pituitary gland cell
Procedure, shortened: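 Anterior pituitary cells from adult male rats were dispersed with trypsin/DNase and cultured 4–5 days at about 200 000 cells/well. GH in the medium was measured by double-antibody RIA.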

[2] = target: Somatostatin receptor type 1 (Homo sapiens, UniProt P30872); assay: Binding affinity was determined on cloned human somatostatin receptor-1 (hsst1)
Sequence of Somatostatin receptor type 1 (P30872 whole entry): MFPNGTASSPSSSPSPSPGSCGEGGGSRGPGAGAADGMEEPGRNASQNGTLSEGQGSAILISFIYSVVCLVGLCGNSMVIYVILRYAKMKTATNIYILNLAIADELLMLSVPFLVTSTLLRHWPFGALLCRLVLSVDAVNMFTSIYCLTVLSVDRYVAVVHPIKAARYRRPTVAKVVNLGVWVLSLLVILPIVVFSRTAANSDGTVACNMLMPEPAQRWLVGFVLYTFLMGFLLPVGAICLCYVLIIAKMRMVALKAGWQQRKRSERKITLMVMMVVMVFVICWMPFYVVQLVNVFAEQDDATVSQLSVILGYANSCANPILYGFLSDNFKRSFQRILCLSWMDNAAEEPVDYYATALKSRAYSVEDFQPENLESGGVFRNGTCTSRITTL
Procedure, shortened: (§1)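 Membranes from CHO-K1 cells stably transfected with human sst1, sst2 or sst4 (calcium phosphate, G418 selection), resuspended in 10 mM Tris-HCl. Filtered on GF/C; nonspecific binding measured with 1.0 μM SRIF. Kd from concentration-dependent displacement.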

[3] = target: Somatostatin receptor type 5 (Homo sapiens, UniProt P35346); assay: Binding affinity was determined on cloned human somatostatin receptor-1 (hsst5)
Sequence of Somatostatin receptor type 5 (P35346 whole entry): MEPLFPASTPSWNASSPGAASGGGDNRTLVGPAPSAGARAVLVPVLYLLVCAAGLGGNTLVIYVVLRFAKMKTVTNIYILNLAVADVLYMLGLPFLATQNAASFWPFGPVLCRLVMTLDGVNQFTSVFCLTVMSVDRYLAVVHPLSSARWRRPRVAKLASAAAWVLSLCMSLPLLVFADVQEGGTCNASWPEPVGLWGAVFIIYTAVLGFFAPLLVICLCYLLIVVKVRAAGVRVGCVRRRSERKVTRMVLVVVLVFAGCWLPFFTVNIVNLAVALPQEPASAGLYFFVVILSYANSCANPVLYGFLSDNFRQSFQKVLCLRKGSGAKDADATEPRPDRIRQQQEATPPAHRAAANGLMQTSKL

[4] = target: Somatostatin receptor type 2 (Homo sapiens, UniProt P30874); assay: Binding affinity was determined on cloned human somatostatin receptor-1 (hsst2); procedure, shortened: as §1
Sequence of Somatostatin receptor type 2 (P30874 whole entry): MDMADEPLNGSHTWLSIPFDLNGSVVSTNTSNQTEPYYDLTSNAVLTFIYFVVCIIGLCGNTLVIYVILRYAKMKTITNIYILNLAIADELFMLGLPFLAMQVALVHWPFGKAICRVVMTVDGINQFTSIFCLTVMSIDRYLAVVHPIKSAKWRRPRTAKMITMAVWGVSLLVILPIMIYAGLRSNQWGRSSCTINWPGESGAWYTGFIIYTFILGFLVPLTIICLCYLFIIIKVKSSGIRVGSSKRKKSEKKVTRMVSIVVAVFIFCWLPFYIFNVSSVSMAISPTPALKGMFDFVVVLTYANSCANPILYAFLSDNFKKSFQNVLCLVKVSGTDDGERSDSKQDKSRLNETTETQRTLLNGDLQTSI

[5] = target: Somatostatin receptor type 3 (Homo sapiens, UniProt P32745); assay: Binding affinity was determined on cloned human somatostatin receptor-1 (hsst3)
Sequence of Somatostatin receptor type 3 (P32745 whole entry): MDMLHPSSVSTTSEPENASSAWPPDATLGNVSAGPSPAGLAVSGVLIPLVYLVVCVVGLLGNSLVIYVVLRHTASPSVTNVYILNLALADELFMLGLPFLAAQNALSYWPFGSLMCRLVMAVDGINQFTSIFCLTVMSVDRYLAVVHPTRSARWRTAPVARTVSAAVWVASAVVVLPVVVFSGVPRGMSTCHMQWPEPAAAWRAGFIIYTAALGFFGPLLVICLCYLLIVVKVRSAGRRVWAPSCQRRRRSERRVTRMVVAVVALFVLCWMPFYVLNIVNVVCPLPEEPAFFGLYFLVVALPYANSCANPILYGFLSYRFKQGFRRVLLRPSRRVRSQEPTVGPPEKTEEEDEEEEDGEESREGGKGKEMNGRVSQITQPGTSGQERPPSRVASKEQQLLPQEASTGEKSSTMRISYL

[6] = target: Somatostatin receptor type 4 (Homo sapiens, UniProt P31391); assay: Binding affinity was determined on cloned human somatostatin receptor-1 (hsst4)
Sequence of Somatostatin receptor type 4 (P31391 whole entry): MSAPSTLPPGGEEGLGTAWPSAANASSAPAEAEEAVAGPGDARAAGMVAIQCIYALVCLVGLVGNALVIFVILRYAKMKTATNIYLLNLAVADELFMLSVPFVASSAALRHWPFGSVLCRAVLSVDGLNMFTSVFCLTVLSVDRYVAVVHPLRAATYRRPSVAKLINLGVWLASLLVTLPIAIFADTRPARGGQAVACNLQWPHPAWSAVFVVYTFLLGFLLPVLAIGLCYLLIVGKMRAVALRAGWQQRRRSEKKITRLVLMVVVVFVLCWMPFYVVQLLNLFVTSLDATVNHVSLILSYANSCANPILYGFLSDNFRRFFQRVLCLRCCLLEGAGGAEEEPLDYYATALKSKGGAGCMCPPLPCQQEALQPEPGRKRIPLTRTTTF
Procedure, shortened: as §1, with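 “Tris-HCl. Incubated 30 min at 37 °C with 0.05 nM [125I]Tyr11-SRIF (sst1, sst4) or [125I]MK-678 (sst2) in HEPES pH 7.4 with BSA, MgCl2 and protease inhibitors.” for “Tris-HCl.”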

`C[C@@H](O)[C@H](NC(=O)[C@@H]1CSSC[C@H](NC(=O)[C@@H](N)Cc2ccc(O)cc2)C(=O)N[C@@H](Cc2ccccc2)C(=O)N[C@H](Cc2c[nH]c3ccccc23)C(=O)N[C@@H](CCCCN)C(=O)N[C@@H]([C@@H](C)O)C(=O)N1)C(N)=O` (H-YCF[dW]KTCT-NH2; disulfide 2-7) was tested, and the IC50 [1] was 1.11 nM.
Work on `C[C@@H](O)[C@H](NC(=O)[C@@H]1CSSC[C@H](NC(=O)[C@@H](N)Cc2ccc(O)cc2)C(=O)N[C@@H](Cc2ccccc2)C(=O)N[C@H](Cc2c[nH]c3ccccc23)C(=O)N(C)[C@@H](CCCCN)C(=O)N[C@@H]([C@@H](C)O)C(=O)N1)C(N)=O` (H-YCF[dW][NMeK]TCT-NH2; disulfide 2-7) yielded an IC50 [1] of 27.4 nM.
`C[C@@H](O)[C@H](NC(=O)[C@@H]1CSSC[C@H](NC(=O)[C@H](N)Cc2ccccc2)C(=O)N[C@@H](Cc2ccccc2)C(=O)N[C@H](Cc2c[nH]c3ccccc23)C(=O)N[C@@H](CCCCN)C(=O)N[C@@H]([C@@H](C)O)C(=O)N1)C(N)=O` showed an IC50 [1] of 0.16 nM.
In the case of `C[C@@H](O)[C@H](NC(=O)[C@@H]1CSSC[C@H](N(C)C(=O)[C@H](N)Cc2ccccc2)C(=O)N[C@@H](Cc2ccccc2)C(=O)N[C@H](Cc2c[nH]c3ccccc23)C(=O)N[C@@H](CCCCN)C(=O)N[C@@H]([C@@H](C)O)C(=O)N1)C(N)=O`, the IC50 [1] is reported as 0.36 nM.
With `CN[C@H](Cc1ccccc1)C(=O)N[C@H]1CSSC[C@@H](C(=O)N[C@H](C(N)=O)[C@@H](C)O)NC(=O)[C@H]([C@@H](C)O)NC(=O)[C@H](CCCCN)NC(=O)[C@@H](Cc2c[nH]c3ccccc23)NC(=O)[C@H](Cc2ccccc2)NC1=O` the Kd [2] was 316 nM, the Kd [3] was 4.89 nM and the Kd [4] was 1.03 nM. The Kd [5] was 17.9 nM and the Kd [6] was over 1000 nM.
`C[C@@H](O)[C@@H]1NC(=O)[C@H](CCCCN)NC(=O)[C@@H](Cc2c[nH]c3ccccc23)NC(=O)[C@H](Cc2ccccc2)NC(=O)[C@@H](NC(=O)[C@H](N)Cc2ccccc2)CSSC[C@@H](C(=O)N(C)[C@H](C(N)=O)[C@@H](C)O)NC1=O` showed an IC50 [1] of 28.8 nM.
`C[C@@H](O)[C@H](NC(=O)[C@@H]1CSSC[C@H](NC(=O)[C@@H](N)Cc2ccc(O)cc2)C(=O)N[C@@H](Cc2ccccc2)C(=O)N[C@H](Cc2c[nH]c3ccccc23)C(=O)N[C@@H](CCCCN)C(=O)N[C@@H]([C@@H](C)O)C(=O)N1C)C(N)=O` (H-YCF[dW]KT[NMeC]T-NH2; disulfide 2-7) showed a Kd [4] of 56.2 nM.
`C[C@@H](O)[C@H](NC(=O)[C@@H]1CSSC[C@H](NC(=O)[C@@H](N)Cc2ccc(O)cc2)C(=O)N[C@@H](Cc2ccccc2)C(=O)N[C@H](Cc2c[nH]c3ccccc23)C(=O)N[C@@H](CCCCN)C(=O)N(C)[C@@H]([C@@H](C)O)C(=O)N1)C(N)=O` (H-YCF[dW]K[NMeT]CT-NH2; disulfide 2-7) was tested, and the Kd [6] was 1000 nM.
With `CN[C@@H](Cc1ccc(O)cc1)C(=O)N[C@H]1CSSC[C@@H](C(=O)N[C@H](C(N)=O)[C@@H](C)O)NC(=O)[C@H]([C@@H](C)O)NC(=O)[C@H](CCCCN)NC(=O)[C@@H](Cc2c[nH]c3ccccc23)NC(=O)[C@H](Cc2ccccc2)NC1=O` (H-[NMeY]CF[dW]KTCT-NH2; disulfide 2-7) the Kd [2] was 811 nM and the Kd [4] was 9.74 nM.
